≈ marks a conversion by molar mass, not a printed value.
Columns and labels:
[1] = test system: Staphylococcus aureus; test: Antibacterial activity against 10^5 CFU/mL Staphylococcus aureus MTCC 96 after 24 hrs by disc diffusion technique; assay type: functional
How it was run: (§1)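 Disc diffusion on Mueller–Hinton agar poured 5 mm deep. The surface was swabbed with a 10⁵ CFU/mL […] suspension. Filter-paper discs 6.25 mm in diameter were soaked in compound in DMSO and placed on the agar. Plates were incubated 24 h at 37 ± 1 °C, and the inhibition zone was measured in mm. A DMSO disc served as blank.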

[2] = test system: Staphylococcus aureus; test: Antibacterial activity against 10^5 CFU/mL Staphylococcus aureus MTCC 96 after 24 hrs by agar streak dilution method; assay type: functional; conditions: MTCC 96, 24 h
How it was run: (§2)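 Agar streak dilution. Stock 100 µg/mL in DMSO; graded amounts were mixed into molten nutrient agar and poured at 4–5 mm depth. Plates carried serial dilutions over […]. About 10⁵ CFU/mL of each bacterium was applied, and plates were incubated at 37 ± 1 °C for 24 h. MIC was read from the dilution series.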

[3] = test system: Bacillus cereus; test: Antibacterial activity against 10^5 CFU/mL Bacillus cereus MTCC 619 after 24 hrs by disc diffusion technique; assay type: functional; how it was run: as §1
[4] = test system: Bacillus cereus; test: Antibacterial activity against 10^5 CFU/mL Bacillus cereus MTCC 619 after 24 hrs by agar streak dilution method; assay type: functional; conditions: MTCC 619, 24 h; how it was run: as §2
[5] = test system: DU-145; test: Cytotoxicity against […] human DU145 cells after 48 hrs by SRB assay; assay type: functional; conditions: DU-145, 48 h
How it was run: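 SRB assay in DU-145 cells grown in RPMI 1640 with 10% FBS and 2 mM L-glutamine. Cells were plated and held 24 h before addition of four 10-fold concentrations. After 48 h, cells were TCA-fixed, stained with 0.4% SRB and read at 540 nm. GI50, TGI and LC50 were derived against time-zero and control wells; each value is the mean of three experiments.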

[6] = test system: Escherichia coli; test: Antibacterial activity against 10^5 CFU/mL Escherichia coli MTCC 739 after 24 hrs by disc diffusion technique; assay type: functional; how it was run: as §1
[7] = test system: Escherichia coli; test: Antibacterial activity against 10^5 CFU/mL Escherichia coli MTCC 739 after 24 hrs by agar streak dilution method; assay type: functional; conditions: MTCC 739, 24 h; how it was run: as §2
[8] = test system: Pseudomonas aeruginosa; test: Antibacterial activity against 10^5 CFU/mL Pseudomonas aeruginosa MTCC 741 after 24 hrs by disc diffusion technique; assay type: functional; how it was run: as §1
[9] = test system: Pseudomonas aeruginosa; test: Antibacterial activity against 10^5 CFU/mL Pseudomonas aeruginosa MTCC 741 after 24 hrs by agar streak dilution method; assay type: functional; conditions: MTCC 741, 24 h; how it was run: as §2
[10] = test system: Klebsiella pneumoniae; test: Antibacterial activity against 10^5 CFU/mL Klebsiella pneumoniae MTCC 109 after 24 hrs by disc diffusion technique; assay type: functional; how it was run: as §1
[11] = test system: Klebsiella pneumoniae; test: Antibacterial activity against 10^5 CFU/mL Klebsiella pneumoniae MTCC 109 after 24 hrs by agar streak dilution method; assay type: functional; conditions: MTCC 109, 24 h; how it was run: as §2
[12] = test system: Salmonella typhi; test: Antibacterial activity against 10^5 CFU/mL Salmonella typhi MTCC 733 after 24 hrs by disc diffusion technique; assay type: functional, Salmonella enterica subsp. enterica serovar Typhi
How it was run: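 Disc diffusion. Mueller-Hinton agar autoclaved 120 °C 30 min, poured 5 mm deep. Surface swabbed with 10⁵ CFU/mL suspension […]. 6.25 mm filter-paper discs soaked in compound in DMSO; DMSO-only disc as blank. Incubated 37 ± 1 °C, 24 h for bacteria or 48 h for fungi. Ciprofloxacin and ketoconazole discs as reference drugs. Inhibition zone measured in mm.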

[13] = test system: Salmonella typhi; test: Antibacterial activity against 10^5 CFU/mL Salmonella typhi MTCC 733 after 24 hrs by agar streak dilution method; assay type: functional, Salmonella enterica subsp. enterica serovar Typhi; conditions: Salmonella enterica, MTCC 733, 24 h
[14] = test system: Proteus vulgaris; test: Antibacterial activity against 10^5 CFU/mL Proteus vulgaris MTCC 1771 after 24 hrs by disc diffusion technique; assay type: functional; how it was run: as §1
[15] = test system: Proteus vulgaris; test: Antibacterial activity against 10^5 CFU/mL Proteus vulgaris MTCC 1771 after 24 hrs by agar streak dilution method; assay type: functional; conditions: MTCC 1771, 24 h; how it was run: as §2
[16] = test system: Shigella flexneri; test: Antibacterial activity against 10^5 CFU/mL Shigella flexneri MTCC 1457 after 24 hrs by disc diffusion technique; assay type: functional; how it was run: as §1
[17] = test system: Shigella flexneri; test: Antibacterial activity against 10^5 CFU/mL Shigella flexneri MTCC 1457 after 24 hrs by agar streak dilution method; assay type: functional; conditions: MTCC 1457, 24 h; how it was run: as §2
[18] = test system: Aspergillus niger; test: Antifungal activity against 10^5 CFU/mL Aspergillus niger MTCC 282 after 48 hrs by disc diffusion technique; assay type: functional
[19] = test system: Aspergillus niger; test: Antifungal activity against 10^5 CFU/mL Aspergillus niger MTCC 282 after 48 hrs by agar streak dilution method; assay type: functional; conditions: MTCC 282, 48 h
How it was run: (§3)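 Agar streak dilution for fungi. Stock 100 µg/mL in DMSO; graded amounts were mixed into molten Sabouraud dextrose agar and poured at 4–5 mm depth. Serial dilutions ran over […]. About 10⁵ CFU/mL inoculum was applied, with incubation at 37 ± 1 °C for 48 h. MIC was read from the dilution series.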

[20] = test system: Aspergillus fumigatus; test: Antifungal activity against 10^5 CFU/mL Aspergillus fumigatus MTCC 343 after 48 hrs by disc diffusion technique; assay type: functional
[21] = test system: Aspergillus fumigatus; test: Antifungal activity against 10^5 CFU/mL Aspergillus fumigatus MTCC 343 after 48 hrs by agar streak dilution method; assay type: functional; conditions: MTCC 343, 48 h; how it was run: as §3
[22] = test system: Aspergillus clavatus; test: Antifungal activity against 10^5 CFU/mL Aspergillus clavatus MTCC 1323 after 48 hrs by disc diffusion technique; assay type: functional
[23] = test system: Aspergillus clavatus; test: Antifungal activity against 10^5 CFU/mL Aspergillus clavatus MTCC 1323 after 48 hrs by agar streak dilution method; assay type: functional; conditions: MTCC 1323, 48 h; how it was run: as §3
[24] = test system: Candida albicans; test: Antifungal activity against 10^5 CFU/mL Candida albicans MTCC 183 after 48 hrs by disc diffusion technique; assay type: functional
[25] = test system: Candida albicans; test: Antifungal activity against 10^5 CFU/mL Candida albicans MTCC 183 after 48 hrs by agar streak dilution method; assay type: functional; conditions: MTCC 183, 48 h; how it was run: as §3
[26] = test system: Mycobacterium tuberculosis; test: Antimycobacterial activity against 10^4 to 10^7 CFU/mL Mycobacterium tuberculosis H37Rv at 6.25 ug/ml by BACTEC MGIT method; assay type: functional
How it was run: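 Primary screen at 6.25 in the BACTEC MGIT system: modified Middlebrook 7H9 broth tubes with compound, seeded with 10⁴-10⁷ CFU/mL H37Rv plus 0.1 mL egg-based L.J. medium. Incubated at 37 ± 1 °C and read daily from day 2 under UV light against positive and uninoculated controls.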

SMILES	inhibition zone (IZ) [1]	MIC [2]	inhibition zone (IZ) [3]	MIC [4]	GI50 [5]	LC50 (concentration giving 50% net cell kill relative to time zero) [5]	TGI [5]	inhibition zone (IZ) [6]	MIC [7]	inhibition zone (IZ) [8]	MIC [9]	inhibition zone (IZ) [10]	MIC [11]	inhibition zone (IZ) [12]	MIC [13]	inhibition zone (IZ) [14]	MIC [15]	inhibition zone (IZ) [16]	MIC [17]	inhibition zone (IZ) [18]	further results
N#Cc1ccc(Nc2nc(Oc3ccnc4ccccc34)nc(N3CCN(C(c4ccccc4)c4ccc(Cl)cc4)CC3)n2)cc1C(F)(F)F (centres undefined)	25 mm	12.5 µg/mL (≈ 18 µM)	25 mm	12.5 µg/mL (≈ 18 µM)	> 100 µM	> 100 µM	> 100 µM	23 mm	50 µg/mL (≈ 72.1 µM)	24 mm	12.5 µg/mL (≈ 18 µM)	25 mm	12.5 µg/mL (≈ 18 µM)	25 mm	25 µg/mL (≈ 36.1 µM)	27 mm	6.25 µg/mL (≈ 9.02 µM)	22 mm	25 µg/mL (≈ 36.1 µM)	25 mm	MIC [19]: 25 µg/mL (≈ 36.1 µM); inhibition zone (IZ) [20]: 26 mm; MIC [21]: 25 µg/mL (≈ 36.1 µM); inhibition zone (IZ) [22]: 25 mm; MIC [23]: 50 µg/mL (≈ 72.1 µM); inhibition zone (IZ) [24]: 25 mm; MIC [25]: 25 µg/mL (≈ 36.1 µM)
N#Cc1ccc(Nc2nc(Oc3ccnc4ccccc34)nc(N3CCN(c4ccccc4F)CC3)n2)cc1C(F)(F)F	24 mm	25 µg/mL (≈ 42.6 µM)	27 mm	6.25 µg/mL (≈ 10.7 µM)	> 100 µM	> 100 µM	> 100 µM	26 mm	12.5 µg/mL (≈ 21.3 µM)	22 mm	50 µg/mL (≈ 85.2 µM)	26 mm	12.5 µg/mL (≈ 21.3 µM)	24 mm	25 µg/mL (≈ 42.6 µM)	25 mm	6.25 µg/mL (≈ 10.7 µM)	23 mm	25 µg/mL (≈ 42.6 µM)	25 mm	MIC [19]: 25 µg/mL (≈ 42.6 µM); inhibition zone (IZ) [20]: 25 mm; MIC [21]: 25 µg/mL (≈ 42.6 µM); inhibition zone (IZ) [22]: 24 mm; MIC [23]: 50 µg/mL (≈ 85.2 µM); inhibition zone (IZ) [24]: 26 mm; MIC [25]: 25 µg/mL (≈ 42.6 µM)
N#Cc1ccc(Nc2nc(Oc3ccnc4ccccc34)nc(N3CCN(c4ccc(F)cc4)CC3)n2)cc1C(F)(F)F	25 mm	25 µg/mL (≈ 42.6 µM)	26 mm	6.25 µg/mL (≈ 10.7 µM)	> 100 µM	> 100 µM	> 100 µM	22 mm	50 µg/mL (≈ 85.2 µM)	23 mm	25 µg/mL (≈ 42.6 µM)	23 mm	25 µg/mL (≈ 42.6 µM)	24 mm	25 µg/mL (≈ 42.6 µM)	24 mm	25 µg/mL (≈ 42.6 µM)	21 mm	50 µg/mL (≈ 85.2 µM)	26 mm	MIC [19]: 12.5 µg/mL (≈ 21.3 µM); inhibition zone (IZ) [20]: 24 mm; MIC [21]: 50 µg/mL (≈ 85.2 µM); inhibition zone (IZ) [22]: 25 mm; MIC [23]: 50 µg/mL (≈ 85.2 µM); inhibition zone (IZ) [24]: 24 mm; MIC [25]: 50 µg/mL (≈ 85.2 µM)
N#Cc1ccc(Nc2nc(Oc3ccnc4ccccc34)nc(N3CCN(c4cccc(C(F)(F)F)c4)CC3)n2)cc1C(F)(F)F	28 mm	6.25 µg/mL (≈ 9.82 µM)	28 mm	6.25 µg/mL (≈ 9.82 µM)	38.7 µM	> 100 µM	74.1 µM	26 mm	12.5 µg/mL (≈ 19.6 µM)	25 mm	6.25 µg/mL (≈ 9.82 µM)	23 mm	25 µg/mL (≈ 39.3 µM)	27 mm	12.5 µg/mL (≈ 19.6 µM)	25 mm	12.5 µg/mL (≈ 19.6 µM)	25 mm	12.5 µg/mL (≈ 19.6 µM)	27 mm	MIC [19]: 12.5 µg/mL (≈ 19.6 µM); inhibition zone (IZ) [20]: 27 mm; MIC [21]: 25 µg/mL (≈ 39.3 µM); inhibition zone (IZ) [22]: 28 mm; MIC [23]: 12.5 µg/mL (≈ 19.6 µM); inhibition zone (IZ) [24]: 26 mm; MIC [25]: 25 µg/mL (≈ 39.3 µM); inhibition at 6.25 µg/mL [26]: 99%
COc1ccc(CN2CCN(c3nc(Nc4ccc(C#N)c(C(F)(F)F)c4)nc(Oc4ccnc5ccccc45)n3)CC2)c(OC)c1OC	28 mm	6.25 µg/mL (≈ 9.29 µM)	26 mm	6.25 µg/mL (≈ 9.29 µM)	> 100 µM	> 100 µM	> 100 µM	26 mm	12.5 µg/mL (≈ 18.6 µM)	26 mm	6.25 µg/mL (≈ 9.29 µM)	23 mm	12.5 µg/mL (≈ 18.6 µM)	26 mm	12.5 µg/mL (≈ 18.6 µM)	26 mm	6.25 µg/mL (≈ 9.29 µM)	25 mm	12.5 µg/mL (≈ 18.6 µM)	27 mm	MIC [19]: 12.5 µg/mL (≈ 18.6 µM); inhibition zone (IZ) [20]: 27 mm; MIC [21]: 25 µg/mL (≈ 37.2 µM); inhibition zone (IZ) [22]: 28 mm; MIC [23]: 12.5 µg/mL (≈ 18.6 µM); inhibition zone (IZ) [24]: 25 mm; MIC [25]: 25 µg/mL (≈ 37.2 µM); inhibition at 6.25 µg/mL [26]: 99%
COc1ccc(N2CCN(c3nc(Nc4ccc(C#N)c(C(F)(F)F)c4)nc(Oc4ccnc5ccccc45)n3)CC2)cc1	24 mm	25 µg/mL (≈ 41.8 µM)	28 mm	6.25 µg/mL (≈ 10.4 µM)	> 100 µM	> 100 µM	> 100 µM	25 mm	12.5 µg/mL (≈ 20.9 µM)	26 mm	6.25 µg/mL (≈ 10.4 µM)	23 mm	25 µg/mL (≈ 41.8 µM)	24 mm	25 µg/mL (≈ 41.8 µM)	24 mm	12.5 µg/mL (≈ 20.9 µM)	23 mm	12.5 µg/mL (≈ 20.9 µM)	25 mm	MIC [19]: 25 µg/mL (≈ 41.8 µM); inhibition zone (IZ) [20]: 27 mm; MIC [21]: 25 µg/mL (≈ 41.8 µM); inhibition zone (IZ) [22]: 28 mm; MIC [23]: 12.5 µg/mL (≈ 20.9 µM); inhibition zone (IZ) [24]: 24 mm; MIC [25]: 50 µg/mL (≈ 83.5 µM)
